Source: ChEMBL document CHEMBL1124186, “Synthesis and evaluation of tylosin-related macrolides modified at the aldehyde function: a new series of orally effective antibiotics” (1988)
In brackets after ≈: the same amount, converted by molar mass.

Legend:
[1] = test system: Haemophilus influenzae; experiment: In vitro antimicrobial activity against Haemophilus influenzae.; assay type: functional
[2] = test system: Staphylococcus aureus; experiment: In vitro antimicrobial activity against Staphylococcus aureus X1; assay type: functional
[3] = test system: Streptococcus pyogenes; experiment: Effective dose against Streptococcus pyogenes C203 when administered orally; assay type: functional; conditions: po
Outline: (§1)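 Mouse protection test: infected mice were dosed twice, at 1 and 5 h postinfection, either subcutaneously or orally. […] The result is expressed as ED50 in mg/kg × 2.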

[4] = test system: Streptococcus pyogenes; experiment: Effective dose against Streptococcus pyogenes C203 when administered sc; assay type: functional; outline: as §1
[5] = test system: Streptococcus pyogenes; experiment: In vivo effective dose against experimental infections in rodent caused by Streptococcus pyogenes C203 when administered sc; assay type: functional
[6] = test system: Streptococcus pneumoniae; experiment: In vitro antimicrobial activity against Streptococcus pneumoniae; assay type: functional
[7] = test system: Staphylococcus epidermidis; experiment: In vitro antimicrobial activity against Staphylococcus epidermidis EPI1; assay type: functional
[8] = test system: Enterococcus faecium; experiment: In vitro antimicrobial activity against Streptococcus faecium X66; assay type: functional, streptococcus fae-cium
[9] = test system: Streptococcus pyogenes; experiment: In vitro antimicrobial activity against Streptococcus pyogenes C203; assay type: functional
[10] = test system: Streptococcus pyogenes; experiment: Antimicrobial activity against Streptococcus pyogenes C203; assay type: functional
[11] = test system: Streptococcus pyogenes; experiment: In vivo effective dose against experimental infections in rodent caused by Streptococcus pyogenes C203 when administered orally; assay type: functional; conditions: po
[12] = test system: Bacteroides fragilis; experiment: In vitro antimicrobial activity against anaerobic bacteria bacteroides fragilis 111; assay type: functional
[13] = test system: Bacteroides fragilis; experiment: In vitro antimicrobial activity against anaerobic bacteria bacteroides fragilis 1877; assay type: functional
[14] = test system: Bacteroides fragilis; experiment: In vitro antimicrobial activity against anaerobic bacteria bacteroides fragilis 1936B,; assay type: functional
[15] = test system: Eikenella corrodens; experiment: In vitro antimicrobial activity against anaerobic bacteria bacteroides corrodens 1874; assay type: functional
[16] = test system: Phocaeicola vulgatus; experiment: In vitro antimicrobial activity against anaerobic bacteria bacteroides vulgatus 1211; assay type: functional
[17] = test system: Prevotella melaninogenica; experiment: In vitro antimicrobial activity against anaerobic bacteria bacteroides melaninogenicus 1856,; assay type: functional
[18] = test system: Bacteroides thetaiotaomicron; experiment: In vitro antimicrobial activity against anaerobic bacteria bacteroides thetaiotaomicron 1438; assay type: functional
[19] = test system: Clostridioides difficile; experiment: In vitro antimicrobial activity against anaerobic bacteria Clostridium difficile 2994; assay type: functional
[20] = test system: Clostridium perfringens; experiment: In vitro antimicrobial activity against anaerobic bacteria clostridium perfringens 81,; assay type: functional
[21] = test system: Clostridium septicum; experiment: In vitro antimicrobial activity against anaerobic bacteria clostridium septicum 1128; assay type: functional
[22] = test system: Chlamydia trachomatis; experiment: In vitro antimicrobial activity against chlamydia trachomatis.; assay type: functional
[23] = test system: Fusobacterium; experiment: In vitro antimicrobial activity against anaerobic bacteria fusobacterium symbiosum 1470; assay type: functional
[24] = test system: Haemophilus influenzae; experiment: In vitro antimicrobial activity against aerobic bacteria Haemophilus influenzae 76; assay type: functional
[25] = test system: Haemophilus influenzae; experiment: In vitro antimicrobial activity against aerobic bacteria Haemophilus influenzae MX366,; assay type: functional
[26] = test system: Haemophilus parainfluenzae; experiment: In vitro antimicrobial activity against aerobic bacteria Haemophilus parainfluenzae 9796; assay type: functional
[27] = In vitro antimicrobial activity against anaerobic bacteria peptostreptococcus intermedius 1264; assay type: functional
[28] = test system: Peptoniphilus asaccharolyticus; experiment: In vitro antimicrobial activity against anaerobic bacteria peptococcus asaccharolyticus 1302; assay type: functional
[29] = test system: Anaerococcus prevotii; experiment: In vitro antimicrobial activity against anaerobic bacteria peptococcus prevoti 1281; assay type: functional
[30] = test system: Cutibacterium acnes; experiment: In vitro antimicrobial activity against anaerobic bacteria propionibacterium acnes 79; assay type: functional
[31] = test system: Staphylococcus epidermidis; experiment: In vitro antimicrobial activity against aerobic bacteria Streptococcus epi 270; assay type: functional
[32] = test system: Staphylococcus aureus; experiment: In vitro antimicrobial activity against aerobic bacteria Staphylococcus aureus 513E; assay type: functional
[33] = test system: Staphylococcus aureus; experiment: In vitro antimicrobial activity against aerobic bacteria Staphylococcus aureus V140,; assay type: functional
[34] = test system: Staphylococcus aureus; experiment: In vitro antimicrobial activity against aerobic bacteria Staphylococcus aureus V41; assay type: functional
[35] = test system: Staphylococcus aureus; experiment: In vitro antimicrobial activity against aerobic bacteria Staphylococcus aureus X400; assay type: functional
[36] = test system: Streptococcus pyogenes; experiment: In vivo activity against experimental infections in rodent caused by Streptococcus pyogenes C203 when administered orally; assay type: functional; conditions: po
[37] = test system: Streptococcus pneumoniae; experiment: In vivo effective dose against experimental infections in mice Streptococcus pneumoniae park when administered orally; assay type: functional; conditions: po
[38] = test system: Streptococcus pneumoniae; experiment: In vivo effective dose against experimental infections in mice Streptococcus pneumoniae park when administered sc; assay type: functional
[39] = test system: Streptococcus pneumoniae; experiment: In vitro antimicrobial activity against aerobic bacteria Streptococcus pneumoniae B1-438; assay type: functional, streptococcus pneum
[40] = test system: Streptococcus sanguinis; experiment: In vitro antimicrobial activity against aerobic bacteria Streptococcus sanguis MX132; assay type: functional
[41] = test system: Streptococcus pyogenes; experiment: Activity against Streptococcus pyogenes C203 when administered orally; assay type: functional; conditions: po; outline: as §1
[42] = test system: Streptococcus pyogenes; experiment: Activity against Streptococcus pyogenes C203 when administered sc; assay type: functional; outline: as §1
[43] = test system: Staphylococcus epidermidis; experiment: In vitro antimicrobial activity against aerobic bacteria Streptococcus epi 222; assay type: functional
[44] = test system: Staphylococcus aureus; experiment: In vivo effective dose against experimental infections in mice Staphylococcus aureus X1 when administered orally; assay type: functional; conditions: po
[45] = test system: Staphylococcus aureus; experiment: In vivo effective dose against experimental infections in mice Staphylococcus aureus X1 when administered sc; assay type: functional
[46] = test system: Streptococcus viridans; experiment: In vitro antimicrobial activity against aerobic bacteria Streptococcus viridans 9943; assay type: functional
[47] = test system: Peptostreptococcus anaerobius; experiment: In vitro antimicrobial activity against anaerobic bacteria peptostreptococcus anaerobius 1428,; assay type: functional
[48] = test system: Streptococcus; experiment: In vitro antimicrobial activity against aerobic bacteria Streptococcus B 5; assay type: functional
[49] = test system: Staphylococcus aureus; experiment: In vitro antimicrobial activity against aerobic bacteria Staphylococcus aureus V135; assay type: functional
[50] = test system: Haemophilus influenzae; experiment: In vitro antimicrobial activity against aerobic bacteria Haemophilus influenzae 465; assay type: functional
[51] = test system: Prevotella melaninogenica; experiment: In vitro antimicrobial activity against anaerobic bacteria bacteroides melaninogenicus 2736; assay type: functional
[52] = test system: Fusobacterium necrophorum; experiment: In vitro antimicrobial activity against anaerobic bacteria usobacterium necrophorum 6054A; assay type: functional
[53] = test system: Collinsella aerofaciens; experiment: In vitro antimicrobial activity against anaerobic bacteria eubacterium aerofaciens 1235; assay type: functional
[54] = test system: Streptococcus pyogenes; experiment: In vivo pyogenes C203 when administered sc; assay type: functional
[55] = test system: Streptococcus; experiment: In vitro antimicrobial activity against aerobic bacteria Streptococcus B 8
[56] = test system: Streptococcus; experiment: In vitro antimicrobial activity against aerobic bacteria Streptococcus C 24
[57] = test system: Streptococcus; experiment: In vitro antimicrobial activity against aerobic bacteria Streptococcus D 2041
[58] = test system: Streptococcus; experiment: In vitro antimicrobial activity against aerobic bacteria Streptococcus D 8043
[59] = test system: Streptococcus; experiment: In vitro antimicrobial activity against aerobic bacteria Streptococcus D 9960
[60] = test system: Streptococcus; experiment: In vitro antimicrobial activity against aerobic bacteria Streptococcus G Kruder
[61] = test system: Collinsella aerofaciens; experiment: In vitro antimicrobial activity against anaerobic bacteria aerofaciens 1235; assay type: functional
[62] = test system: Peptostreptococcus anaerobius; experiment: In vitro antimicrobial activity against anaerobic bacteria eubacterium peptostreptococcus anaerobius 1428,; assay type: functional

CC[C@H]1OC(=O)C[C@@H](O)[C@H](C)[C@@H](O[C@@H]2O[C@H](C)[C@@H](O)[C@H](N(C)C)[C@H]2O)[C@@H](C)C[C@@H](C)C(=O)/C=C/C(C)=C/[C@@H]1CO[C@@H]1O[C@H](C)[C@@H](O)[C@@H](OC)[C@H]1OC
MIC [1]: 8 µg/mL (≈ 10.8 µM) | MIC [2]: 0.25 µg/mL (≈ 0.336 µM) | ED50 [3]: 1.6 mg/kg | ED50 [4]: 0.25 mg/kg | ED50 [5]: 1.6 mg/kg | MIC [6]: 2 µg/mL (≈ 2.69 µM) | MIC [7]: 0.25 µg/mL (≈ 0.336 µM) | MIC [8]: 8 µg/mL (≈ 10.8 µM) | MIC [9]: 0.25 µg/mL (≈ 0.336 µM) | MIC [10]: 8 µg/mL (≈ 10.8 µM) | ED50 [11]: 8 mg/kg

CC[C@H]1OC(=O)C[C@@H](O)[C@H](C)[C@@H](O[C@@H]2O[C@H](C)[C@@H](O)[C@H](N(C)C)[C@H]2O)[C@@H](CC=O)C[C@@H](C)C(=O)/C=C/C(C)=C/[C@@H]1CO[C@@H]1O[C@H](C)[C@@H](O)[C@@H](OC)[C@H]1OC
MIC [12]: 8 µg/mL (≈ 10.4 µM) | MIC [13]: 8 µg/mL (≈ 10.4 µM) | MIC [14]: 8 µg/mL (≈ 10.4 µM) | MIC [15]: 8 µg/mL (≈ 10.4 µM) | MIC [16]: 8 µg/mL (≈ 10.4 µM) | MIC [17]: 8 µg/mL (≈ 10.4 µM) | MIC [18]: 2 µg/mL (≈ 2.59 µM) | MIC [19]: 0.25 µg/mL (≈ 0.324 µM) | MIC [20]: 0.25 µg/mL (≈ 0.324 µM) | MIC [21]: 2 µg/mL (≈ 2.59 µM) | MIC [22]: 0.5 µg/mL (≈ 0.648 µM) | MIC [23]: 2 µg/mL (≈ 2.59 µM) | MIC [24]: 8 µg/mL (≈ 10.4 µM) | MIC [25]: 32 µg/mL (≈ 41.5 µM) | MIC [1]: 4 µg/mL (≈ 5.18 µM) | MIC [26]: 8 µg/mL (≈ 10.4 µM) | MIC [27]: 16 µg/mL (≈ 20.7 µM) | MIC [28]: 8 µg/mL (≈ 10.4 µM) | MIC [29]: 4 µg/mL (≈ 5.18 µM) | MIC [30]: 2 µg/mL (≈ 2.59 µM) | MIC [31]: > 128 µg/mL | MIC [2]: 0.5 µg/mL (≈ 0.648 µM) | MIC [32]: 1 µg/mL (≈ 1.3 µM) | MIC [33]: 1 µg/mL (≈ 1.3 µM) | MIC [34]: 1 µg/mL (≈ 1.3 µM) | MIC [35]: 1 µg/mL (≈ 1.3 µM) | ED50 [36]: 84 mg/kg | ED50 [37]: > 100 mg/kg | ED50 [38]: > 10 mg/kg | MIC [39]: > 128 µg/mL | MIC [40]: 0.5 µg/mL (≈ 0.648 µM) | ED50 [41]: 0.8 mg/kg | ED50 [42]: 0.25 mg/kg | MIC [6]: 0.25 µg/mL (≈ 0.324 µM) | MIC [7]: 0.5 µg/mL (≈ 0.648 µM) | MIC [43]: 0.25 µg/mL (≈ 0.324 µM) | ED50 [44]: > 100 mg/kg | ED50 [45]: 3.9 mg/kg | MIC [8]: 4 µg/mL (≈ 5.18 µM) | MIC [9]: 0.25 µg/mL (≈ 0.324 µM) | MIC [46]: > 128 µg/mL | MIC [47]: 4 µg/mL (≈ 5.18 µM) | MIC [48]: 0.5 µg/mL (≈ 0.648 µM) | MIC [49]: 1 µg/mL (≈ 1.3 µM) | MIC [50]: 16 µg/mL (≈ 20.7 µM) | MIC [51]: 16 µg/mL (≈ 20.7 µM) | MIC [52]: 1 µg/mL (≈ 1.3 µM) | MIC [53]: 0.12 µg/mL (≈ 0.155 µM) | ED50 [54]: 1.4 mg/kg | MIC [55]: 0.5 µg/mL (≈ 0.648 µM) | MIC [56]: 0.5 µg/mL (≈ 0.648 µM) | MIC [57]: 0.5 µg/mL (≈ 0.648 µM) | MIC [58]: 0.5 µg/mL (≈ 0.648 µM) | MIC [59]: 1 µg/mL (≈ 1.3 µM) | MIC [60]: 0.25 µg/mL (≈ 0.324 µM)

CC[C@H]1OC(=O)C[C@@H](O)[C@H](C)[C@@H](O[C@@H]2O[C@H](C)[C@@H](O)[C@H](N(C)C)[C@H]2O)[C@@H](CCO)C[C@@H](C)C(=O)/C=C/C(C)=C/[C@@H]1CO
MIC [12]: > 8 µg/mL | MIC [13]: > 8 µg/mL | MIC [14]: > 8 µg/mL | MIC [15]: > 8 µg/mL | MIC [16]: > 8 µg/mL | MIC [17]: > 8 µg/mL | MIC [18]: > 8 µg/mL | MIC [19]: 4 µg/mL (≈ 6.67 µM) | MIC [20]: 4 µg/mL (≈ 6.67 µM) | MIC [22]: > 1 µg/mL | MIC [61]: 8 µg/mL (≈ 13.3 µM) | MIC [23]: > 8 µg/mL | MIC [1]: 32 µg/mL (≈ 53.4 µM) | MIC [27]: > 8 µg/mL | MIC [28]: > 8 µg/mL | MIC [29]: > 8 µg/mL | MIC [30]: 4 µg/mL (≈ 6.67 µM) | MIC [2]: 64 µg/mL (≈ 107 µM) | ED50 [5]: > 10 mg/kg | MIC [6]: 64 µg/mL (≈ 107 µM) | MIC [7]: 32 µg/mL (≈ 53.4 µM) | MIC [8]: 64 µg/mL (≈ 107 µM) | MIC [9]: 16 µg/mL (≈ 26.7 µM) | MIC [51]: > 8 µg/mL | MIC [52]: 4 µg/mL (≈ 6.67 µM) | MIC [62]: > 8 µg/mL | ED50 [11]: > 100 mg/kg
